Source: PubChem BioAssay (The Scripps Research Institute Molecular Screening Center)
TAAR1 antagonist: antagonists of human TAAR1; CHO RD-HGA16 TAAR1, Fluo-8 calcium fluorescence, antagonist; inhibition, % at 3 µM; 1.5% of 360,000 active; Q96RJ0; AID 624466;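 active = inhibition above a per-plate cutoff, the mean inhibition of test compounds on that plate plus 3 SD, cut at about 49% in these data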;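 also: 0% = DMSO plus EC80 beta-PEA response and 100% = DMSO alone without agonist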
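System: CHO RD-HGA16 cells bearing hTAAR1. Reagent: EC80 β-phenethylamine stimulus. Schedule: seeding 17-24 h prior, 75-min 37 °C, 30-min RT dye loading. Signal: Fluo-8 intracellular calcium dye fluorescence, real-time kinetic reads. Read-out: % inhibition from peak post-agonist over basal fluorescence ratio. Benchmarks: vehicle wells and EC80 agonist wells. Replicates: n of 1.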
GPR7 antag: human neuropeptides B/W receptor 1 antagonism; P48145; GPR7-expressing cells, fluorescence antagonist assay; inhibition, % at 4.4 µM; 1.1% of 290,000 active; AID 1861; in the data active = inhibition above about 16%, passing the limit was not always enough;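 also: cells stimulated with the agonist NPW; 0% = agonist with vehicle and 100% = vehicle without agonist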
OX1R antag-1: blocks the human orexin 1 receptor | OX1R-expressing cells, FRET antagonist read-out | inhibition, % at 6.6 µM | 1.8% of 330,000 active; in the data active = inhibition mostly above about 38%, no sharp cut-off; inactive = mostly below about 40%;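 also: 0% = agonist challenge alone and 100% = reference antagonist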
Target sequence (O43613 whole entry, looked up): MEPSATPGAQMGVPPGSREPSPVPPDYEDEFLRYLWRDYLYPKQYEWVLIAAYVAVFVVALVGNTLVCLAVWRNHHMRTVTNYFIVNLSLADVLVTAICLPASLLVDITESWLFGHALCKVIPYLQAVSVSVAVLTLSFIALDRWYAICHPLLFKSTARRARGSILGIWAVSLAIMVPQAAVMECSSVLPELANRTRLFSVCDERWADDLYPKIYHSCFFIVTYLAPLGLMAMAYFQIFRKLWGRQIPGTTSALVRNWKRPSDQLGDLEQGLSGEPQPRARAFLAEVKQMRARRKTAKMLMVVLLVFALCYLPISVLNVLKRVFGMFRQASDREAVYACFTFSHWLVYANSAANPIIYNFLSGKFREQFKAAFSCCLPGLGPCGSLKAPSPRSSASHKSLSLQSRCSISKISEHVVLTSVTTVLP
TAAR1 agonist: agonists of human TAAR1; Q96RJ0; 0.99% of 360,000 active; CHO RD-HGA16 TAAR1, Fluo-8 calcium fluorescence; vehicle wells 0%, saturating PEA agonist 100%; AID 624467; activation, % at 3 µM;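 active = activation above the mean activation of all test compounds in the run plus 3 SD, cut at about 38% in these data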
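test system = CHO RD-HGA16 cells carrying human TAAR1 plus Gα16 | schedule = 17-24 h seeding, 75 min 37 °C dye, 30 min RT | compound dosing = 3 µM single concentration | control set = DMSO and PEA EC100 | replicates = n 1 | signal = Fluo-8 fluorescence, 5 s baseline then 140 s kinetic read | measure = percent activation vs PEA EC100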
CHO parental Ca: counter-screen for OX1R antagonists: effect in parental CHO cells; parental CHO-K1, ATP-induced calcium, Fluo-8 fluorescence; inhibition, % at 5.6 µM; 0.63% of 330,000 active; AID 463079;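 active = inhibition above that plate's mean sample inhibition plus 3 SD, cut at about 26% in these data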;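 also: 0% = ATP-challenged DMSO wells and 100% = DMSO wells without ATP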
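Material: Parental CHO cells | Reagent: ATP | Compound dosing: Single nominal dose of 5.6 µM per compound | Detection: Intracellular calcium via Fluo-8 no-wash fluorescent dye | Read-out: % inhibition of ATP-induced calcium mobilization | Benchmarks: Low control ATP plus DMSO, high control DMSO only | Replicates: Singlicate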
OX1R antag-2: human HCRTR1 antagonism; O43613; CHO/OX1R cells, Fluo-8 calcium fluorescence, orexin A; inhibition, % at 5 µM; 0.43% of 330,000 active; AID 434989;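 active = inhibition above its plate's threshold, mean inhibition of all tested compounds on the plate plus 3 SD, cut at about 37% in these data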;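 also: 0% = orexin A challenge wells and 100% = SB-334867-A antagonist wells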
Active calls of the source: *; · = no result shown. Hits are enriched below; roughly 4.5% of the tested compounds scored in any of these assays.

SMILES	TAAR1 antagonist	GPR7 antag	OX1R antag-1	TAAR1 agonist	CHO parental Ca	OX1R antag-2
O=C(Nc1ccccc1Cl)c1cc[n+](Cc2ccc([N+](=O)[O-])cc2)cc1	3	-7	40*	7	0	-14
COc1cccc(CN(C)C(=O)c2cccc(S(=O)(=O)N3CCN(c4ccc(F)cc4)CC3)c2)c1OC	30	·	36	3	35*	13
CC(C)CNC(=S)N1CCN(c2nc(-c3ccc(Cl)cc3)cs2)CC1	34	-7	34	-2	39*	-1
CC/C(=N\Nc1ccc([N+](=O)[O-])cc1)c1ccccc1	·	-15	53*	·	-5	-37
O=C(Nc1ncccn1)c1ccc([N+](=O)[O-])cc1[N+](=O)[O-]	-21	·	73*	1	7	-12
OC1COC(O)C(O)C1O (stereo unspecified)	-16	·	11	0	6	-6
COc1cc2c(c(OC)c1OC)CC(c1ccccc1)=C(c1ccccc1)CC2NC(=O)C(F)(F)F (stereo unspecified)	-2	·	·	2	·	·
CCOC(=O)N1CCN(C(=O)COC(=O)c2cc(C)ccc2C)CC1	-22	·	8	2	-14	-29
Oc1ccc(Cl)cc1CNCc1ccc(Cl)nc1	12	·	-3	40*	-14	-15
CCCCOc1ncnc2c1[nH]c1ccc(C)cc12	18	2	28	-2	56*	7
CCOC(=O)c1c2c(n(Cc3ccccc3)c1C)C(=O)C(=O)c1ccccc1-2	55*	·	·	3	·	·
O=C(O)c1cnc(-c2ccccc2)nc1-c1ccccc1	13	-5	62*	1	-9	3
Cc1ccsc1C1C=C(c2cccc(Br)c2)Nc2ncnn21 (stereo unspecified)	·	12	51	·	-15	45*
COC(=O)[C@]12C[C@H](CC(=O)N3CCCCC3)C(=O)N(Cc3ccccc3)C1=C[C@H](C(C)(C)C)O[C@@H]2C	-11	·	·	-1	·	·
CCCc1nnc(NC(=O)Cn2c(=O)sc3ccccc32)s1	0	17	5	46*	-10	-7
Cc1ccc(S(=O)(=O)N2CCCCC2)cc1NC(=O)CNC(C)c1ccc(Cl)c(Cl)c1 (stereo unspecified)	1	·	2	1	-7	9
CCN(CC)C(=O)c1ccc2nc(-c3ccccc3)c(-c3ccccc3)nc2c1	-9	-7	23	10	-8	-37
O=C(Nc1cccnc1)c1ccc([N+](=O)[O-])cc1Cl	21	-2	56*	2	-6	-18
C[C@@H]1ON(C)[C@H]2C[C@H]3c4cc(Br)ccc4CCN3C[C@@H]12	-31	·	·	4	·	·
CC(C)(C)S(=O)(=O)N1C[C@@H]2CC(=O)C(CCO)=C2[C@H]1CCO	-15	·	·	5	·	·
Cc1ccc(C)c(S(=O)(=O)N2CCN(C(=O)CCC(=O)c3cc(C)sc3C)CC2)c1	14	·	21	-3	-18	-37
CC1(C(=O)Nc2cnc3ccccc3c2)CCN1Cc1cc2ccccc2o1 (stereo unspecified)	49*	·	·	1	·	·
C=CS(=O)(=O)N(Cc1ccccc1Br)[C@H](CO)Cc1ccccc1	15	·	·	22	·	·
Cc1cc(C)n(C(=O)/C(C#N)=N\Nc2ccccc2[N+](=O)[O-])n1	29	0	24	2	-6	-16
COc1ccccc1C(=O)Nc1cccc2cccnc12	-8	-2	73*	-1	-19	-3
SMILES	TAAR1 antagonist	GPR7 antag	OX1R antag-1	TAAR1 agonist	CHO parental Ca	OX1R antag-2
CN1C(=O)/C(=C/c2ccccc2OCc2ccc(C(=O)O)cc2)NC1=S	-3	-10	65	1	-12	-12
C[C@H](CO)N1C[C@H](C)[C@@H](CN(C)C(=O)NC2CCCCC2)OCc2cn(nn2)CCCC1=O	-6	·	·	1	·	·
Cc1cc(-c2ccc(C(C)C)c(S(=O)(=O)N3CC(=O)Nc4ccccc43)c2)on1	-19	-4	39*	0	-8	-2
CCOc1ccccc1NC(=O)CCNS(=O)(=O)c1cccc2nsnc12	-8	-8	67*	1	-11	-21
CCCC(=O)NC(=S)Nc1cccc(NC(=O)c2ccc(Cl)cc2Cl)c1	56*	-8	27	11	4	9
Cc1cccc(C)c1Nc1nnc(SCc2cc([N+](=O)[O-])cc3c2OCOC3)s1	13	2	14	2	-13	-5
CCCn1c(=O)c(C(=O)Nc2ncccc2O)c(O)c2ccccc21	6	-4	·	-1	·	·
O=C1C(Nc2ccccc2)=C(N2CCCCC2)C(=O)c2ccccc21	10	-9	59	7	-20	-2
O=c1c(O)c(-c2ccccc2)oc2ccccc12	-5	·	·	15	·	·
CCCc1cc(C(=O)Nc2ccc(C(=O)c3ccc(F)cc3)cc2)n(C)n1	·	17	18	·	-2	19
Cc1c(C(=O)N(C)CCCCN2CCOCC2)oc2c(F)cccc12	3	-18	13	2	-22	-35
CCOc1ccc(-c2c(C(=O)N/N=C/c3c[nH]c4ccccc34)nnn2-c2nonc2N)cc1	53*	8	23	4	17	16
O=C1c2cc(S(=O)(=O)NCCCO)ccc2-c2ccc(S(=O)(=O)NCCCO)cc21	6	-12	54*	10	4	1
Cc1ccccc1CN1[C@@H](C)[C@H](c2ccccc2)Oc2cccc(N3CCCC3)c2S1(=O)=O	-40	·	·	1	·	·
CCCOCCOC(=O)c1[nH]c2c(c1C)C(=O)CC(c1cc(OC)ccc1OC)C2 (stereo unspecified)	47	20*	5	1	-20	-26
COCc1[nH]nc2c1C(c1ccccc1)NC2=O (stereo unspecified)	-29	·	·	1	·	·
CN(CCCC(=O)NCc1ccco1)S(=O)(=O)c1ccccc1	-5	16*	5	12	-6	0
COc1ccc(C(N)c2csc(Nc3nncc4ccccc34)n2)cc1 (stereo unspecified)	46	·	·	42*	·	·
O=C(Nc1cccc(NC(=O)c2ccccc2Cl)c1)c1ccc([N+](=O)[O-])o1	55*	1	41	17	18	19
O=C(c1cc(-c2ccc(Cl)cc2)on1)N1CCc2ccccc2C1	3	-6	38	39*	2	-8
